Holding throughout (details): stereoisomer not certain
Experiment [1] concerns the target T1, Or2c1 (Mus musculus) (UniProt P23275).
T1 sequence (whole entry): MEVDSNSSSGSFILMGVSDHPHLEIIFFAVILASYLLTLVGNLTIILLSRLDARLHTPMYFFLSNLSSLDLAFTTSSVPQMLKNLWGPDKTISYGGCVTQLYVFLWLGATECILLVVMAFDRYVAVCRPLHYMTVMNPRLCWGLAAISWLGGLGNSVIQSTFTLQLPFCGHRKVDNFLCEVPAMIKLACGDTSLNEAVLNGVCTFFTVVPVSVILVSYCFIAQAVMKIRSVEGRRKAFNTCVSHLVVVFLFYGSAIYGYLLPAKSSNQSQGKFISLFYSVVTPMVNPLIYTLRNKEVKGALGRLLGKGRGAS
A digest of the protocol:
(§1)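 Whether a receptor–molecule pair is responsive (active) rests on the original authors' judgment that its measured signal was statistically different from baseline. Pairs without that judgment are non-responsive (inactive). Sources used varied assay methods, commonly transient luciferase assays in mammalian cell lines.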

For experiment [2], the target named is T2, Or5ar1 (Mus musculus) (UniProt Q8VGS3).
T2 sequence (whole entry): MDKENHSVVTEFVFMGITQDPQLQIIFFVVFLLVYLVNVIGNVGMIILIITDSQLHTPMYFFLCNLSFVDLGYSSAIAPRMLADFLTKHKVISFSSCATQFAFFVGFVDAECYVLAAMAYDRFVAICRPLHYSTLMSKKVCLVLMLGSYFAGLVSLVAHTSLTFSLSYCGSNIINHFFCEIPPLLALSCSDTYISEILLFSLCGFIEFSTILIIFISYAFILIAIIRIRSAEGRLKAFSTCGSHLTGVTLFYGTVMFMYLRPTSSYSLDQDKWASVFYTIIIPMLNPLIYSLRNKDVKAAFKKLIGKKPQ
A digest of the protocol: as §1

The target of experiment [3] is T3, Or5p57 (Mus musculus) (UniProt Q8VEZ0).
T3 sequence (whole entry): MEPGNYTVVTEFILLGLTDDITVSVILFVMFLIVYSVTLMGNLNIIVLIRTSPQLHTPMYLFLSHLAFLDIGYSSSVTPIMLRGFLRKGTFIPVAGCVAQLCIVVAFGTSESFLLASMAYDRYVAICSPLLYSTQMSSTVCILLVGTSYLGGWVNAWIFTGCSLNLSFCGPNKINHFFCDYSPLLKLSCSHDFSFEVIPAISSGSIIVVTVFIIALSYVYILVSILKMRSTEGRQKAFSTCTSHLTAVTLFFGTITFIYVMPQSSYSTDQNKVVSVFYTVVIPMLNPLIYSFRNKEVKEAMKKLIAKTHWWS
A digest of the protocol: as §1

Experiment [4] deals with T4, Or5p80 (Mus musculus) (UniProt Q8VG42).
T4 sequence (whole entry): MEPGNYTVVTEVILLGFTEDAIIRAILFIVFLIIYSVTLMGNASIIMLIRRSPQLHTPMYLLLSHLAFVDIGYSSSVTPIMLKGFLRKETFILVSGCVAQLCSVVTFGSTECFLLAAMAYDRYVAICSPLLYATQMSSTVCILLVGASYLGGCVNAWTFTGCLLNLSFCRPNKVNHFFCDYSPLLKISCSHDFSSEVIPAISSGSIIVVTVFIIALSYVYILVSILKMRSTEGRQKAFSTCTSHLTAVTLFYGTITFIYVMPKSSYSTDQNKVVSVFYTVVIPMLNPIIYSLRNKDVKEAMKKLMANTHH
A digest of the protocol:
as §1

Experiment [5] concerns the target T5, Or7a40 (Mus musculus) (UniProt Q9JHB2).
T5 sequence (whole entry): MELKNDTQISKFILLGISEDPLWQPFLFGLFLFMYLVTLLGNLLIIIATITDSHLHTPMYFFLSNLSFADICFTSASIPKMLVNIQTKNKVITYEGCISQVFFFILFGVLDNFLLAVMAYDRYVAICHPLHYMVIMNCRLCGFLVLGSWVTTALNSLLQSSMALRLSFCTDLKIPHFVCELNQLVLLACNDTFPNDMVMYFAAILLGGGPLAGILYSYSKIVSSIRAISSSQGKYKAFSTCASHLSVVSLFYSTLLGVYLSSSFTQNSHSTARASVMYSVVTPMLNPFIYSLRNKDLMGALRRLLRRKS
An outline of the steps: as §1

Experiment [6] addresses T6, Or5an6 (Mus musculus) (UniProt Q8VFV4).
T6 sequence (whole entry): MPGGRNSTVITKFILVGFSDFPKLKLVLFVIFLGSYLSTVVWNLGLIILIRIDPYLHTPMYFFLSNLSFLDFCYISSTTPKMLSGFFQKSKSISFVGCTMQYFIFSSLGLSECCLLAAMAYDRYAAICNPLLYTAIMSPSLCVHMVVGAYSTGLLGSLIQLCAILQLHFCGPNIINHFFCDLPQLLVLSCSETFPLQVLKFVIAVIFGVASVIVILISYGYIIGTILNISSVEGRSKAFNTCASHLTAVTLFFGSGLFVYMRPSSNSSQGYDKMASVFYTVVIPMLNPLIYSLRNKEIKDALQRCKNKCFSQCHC
An outline of the steps: as §1

In experiment [7] the target is T7, Or5k16 (Mus musculus) (UniProt Q7TS48).
T7 sequence (whole entry): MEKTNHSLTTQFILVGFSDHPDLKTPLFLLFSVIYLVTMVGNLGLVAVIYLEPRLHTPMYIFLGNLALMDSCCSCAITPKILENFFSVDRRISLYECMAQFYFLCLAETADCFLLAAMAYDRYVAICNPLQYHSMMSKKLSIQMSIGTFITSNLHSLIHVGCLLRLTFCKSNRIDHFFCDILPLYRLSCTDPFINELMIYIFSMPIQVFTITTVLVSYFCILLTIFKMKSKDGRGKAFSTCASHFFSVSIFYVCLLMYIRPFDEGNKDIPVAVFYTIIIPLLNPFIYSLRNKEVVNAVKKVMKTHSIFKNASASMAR
A digest of the protocol:
as §1

Experiment [8] addresses T8, Or1m1 (Mus musculus) (UniProt Q8VFM9).
T8 sequence (whole entry): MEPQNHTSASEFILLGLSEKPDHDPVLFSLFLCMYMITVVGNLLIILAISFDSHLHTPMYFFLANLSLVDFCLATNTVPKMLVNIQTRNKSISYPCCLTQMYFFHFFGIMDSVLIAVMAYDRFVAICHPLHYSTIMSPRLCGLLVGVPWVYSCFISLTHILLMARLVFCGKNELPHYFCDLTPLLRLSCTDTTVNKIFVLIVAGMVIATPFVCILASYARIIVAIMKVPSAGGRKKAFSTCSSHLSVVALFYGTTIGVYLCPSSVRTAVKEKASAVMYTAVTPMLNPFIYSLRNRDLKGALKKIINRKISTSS
An outline of the steps:
as §1

Experiment [9] has as its target Or8b3 (Mus musculus) (UniProt Q60886). A digest of the protocol:
as §1

Experimental findings from the M2OR odorant receptor database are described below.
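Also: active if original authors judged signal statistically different from baseline.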

Chain of Or8b3 (Mus musculus) (Q60886 whole entry): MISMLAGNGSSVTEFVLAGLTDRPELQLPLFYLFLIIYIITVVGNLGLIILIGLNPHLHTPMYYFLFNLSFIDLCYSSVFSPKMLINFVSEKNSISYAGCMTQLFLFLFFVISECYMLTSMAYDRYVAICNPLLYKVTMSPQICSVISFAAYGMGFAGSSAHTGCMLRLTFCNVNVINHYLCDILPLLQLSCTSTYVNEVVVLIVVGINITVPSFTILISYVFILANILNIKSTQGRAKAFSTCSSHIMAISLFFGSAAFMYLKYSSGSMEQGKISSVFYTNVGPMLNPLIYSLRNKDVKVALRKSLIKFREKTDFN

In the case of `CCCCCO`, the “odorant receptor agonist call” value in experiment [1], in experiment [2], in experiment [3], in experiment [4] and in experiment [5] was “inactive” in each case. For the compound `CCCCCCCC(=O)CCCCCCC`, the “odorant receptor agonist call” value in experiment [6] is “active”. As for `CC1CC=CCCCCCCCCC(=O)C1` (configuration not stated), in experiment [6], the “odorant receptor agonist call” value was “active”. As for `Cc1cnc(C)cn1`, the “odorant receptor agonist call” value in experiment [7] was “inactive”. For `O=C1CCCCCCCCCC1`, the “odorant receptor agonist call” value in experiment [6] is “inactive”. Regarding `CCc1nccnc1C`, in [7], the “odorant receptor agonist call” value was “inactive”. As for `CCc1nccnc1CC`, the “odorant receptor agonist call” value in [8], in [2] and in experiment [7] was “inactive” each time.

With `O=C1CCCCCCCCCCCCCC1`, in [6], the “odorant receptor agonist call” value is “active”. Consider `O=C1CCCCCCC=CCCCCCCC1`, for which the “odorant receptor agonist call” value in [6] is “active”. For `COc1nccnc1C(C)C`, the “odorant receptor agonist call” value in experiment [8], in experiment [2] and in [7] was “inactive” in each case. For `COc1nccnc1CC(C)C`, the “odorant receptor agonist call” value in [7] was “inactive”. On the same count and under the same terms, for `CC(=O)c1cnccn1` the value was “inactive”. `O=C1CCCC=CCCCCCCCCCC1`: in experiment [6], the “odorant receptor agonist call” value was “active”. Still for that read-out and setting: for `O=C1CCCCCCCCC1` the value was “active”. As for `Cc1cnccn1`, the “odorant receptor agonist call” value in experiment [7] was “inactive”. Regarding `CC1CCCCCCCCCCCC(=O)C1` (configuration not stated), the “odorant receptor agonist call” value in [6] was “active”. For `CCC(C(=O)O)c1ccccc1` (configuration not stated), the “odorant receptor agonist call” value in experiment [1], in experiment [2], in experiment [4] and in experiment [5] was “inactive” throughout. For `COC1=C(C)OC(C)C1=O` (configuration not stated), the “odorant receptor agonist call” value in experiment [7] was “inactive”. Regarding `CCC(=O)OCC(C)(C)OC(C)C1CCCC(C)(C)C1` (configuration not stated), the “odorant receptor agonist call” value in experiment [6] was “active”.

Turning to `O=C1CCCCCC=CCCCCCCCCO1`, in experiment [6], the “odorant receptor agonist call” value is “active”. Regarding `CC(=O)c1nccnc1C`, the “odorant receptor agonist call” value in experiment [7] is “inactive”. For the compound `O=c1ccc2ccccc2o1`, the “odorant receptor agonist call” value in [1], in experiment [2] and in [5] was “inactive” throughout. The “odorant receptor agonist call” value in experiment [4] and in experiment [9] was “active” throughout.

For the compound `CC1C(C)(C)C2=C(C(=O)CCC2)C1(C)C` (configuration not stated), in [6], the “odorant receptor agonist call” value is “inactive”. As to `COc1cnccn1`, the “odorant receptor agonist call” value in [8], in experiment [2] and in experiment [7] was “inactive” throughout.

Consider `CCC(C)c1nccnc1OC` (configuration not stated), for which the “odorant receptor agonist call” value in experiment [8], in experiment [2] and in [7] was “inactive” in each case. `CCc1nccnc1C(C)=O`: the “odorant receptor agonist call” value in experiment [7] is “inactive”. Consider `O=C(O)CCCCCBr`, for which the “odorant receptor agonist call” value in [8], in experiment [2] and in experiment [3] was “inactive” in each case. Take `O=C1C=CCCCCCCCCCCCCO1`: the “odorant receptor agonist call” value in experiment [6] was “active”.

For the compound `CCc1cnc(C)c(C)n1`, the “odorant receptor agonist call” value in experiment [7] was “active”. In the case of `CC1CCc2nccnc21` (configuration not stated), the “odorant receptor agonist call” value in experiment [7] was “inactive”.

As for `CCCCCCC(=O)[O-].[H+]`, the “odorant receptor agonist call” value in [1], in experiment [2], in [3], in experiment [4] and in experiment [5] was “inactive” throughout.

Consider `C=Cc1cnccn1`, for which, in [7], the “odorant receptor agonist call” value was “inactive”. Same read-out and setting: for `CCc1nccnc1OC` the value was “inactive”. With `CCCCOC(=O)C(C)OC(=O)CCC` (configuration not stated), the “odorant receptor agonist call” value in experiment [1], in [2], in experiment [4] and in experiment [5] was “inactive” in each case.
